How the values were obtained:
hole B = details: knob B mimic derived from chicken; ref [19], [20]; cited from earlier work
single fibrin fibers = test: Single fibrin fiber breaking strain/extensibility; parameters: species or system human; details: for average single fiber breaking strain: percentage of original fiber length, 305 nm/s
Procedure, shortened: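 Fibrinogen and test compound were preincubated at 37°C for 15 min at pH 7.4 (140 mM NaCl, 10 mM HEPES, 5 mM CaCl₂); test compound finals were 1 mM, 250 μM and 100 μM. Thrombin and FXIII were added (finals: fibrinogen 3.2 μM, 0.3 NIH u/ml, 9.00 Loewy u/ml). Clots formed 75 min on striated substrates and were bead-labelled. An AFM tip stretched single fibers at 305 nm/s until rupture. Strain = (L′−L_initial)/L_initial, given as % of original length.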

fibrin network = details: cited from earlier work
fibrinogen Fragment D = target: T1, fibrinogen Fragment D (Homo sapiens, UniProt P02671+P02675+P02679); test: Surface plasmon resonance; format: binding; details: SPR; concentrations 5 μM to 1.5 mM
T1 sequence (P02675 164-491 limits assumed): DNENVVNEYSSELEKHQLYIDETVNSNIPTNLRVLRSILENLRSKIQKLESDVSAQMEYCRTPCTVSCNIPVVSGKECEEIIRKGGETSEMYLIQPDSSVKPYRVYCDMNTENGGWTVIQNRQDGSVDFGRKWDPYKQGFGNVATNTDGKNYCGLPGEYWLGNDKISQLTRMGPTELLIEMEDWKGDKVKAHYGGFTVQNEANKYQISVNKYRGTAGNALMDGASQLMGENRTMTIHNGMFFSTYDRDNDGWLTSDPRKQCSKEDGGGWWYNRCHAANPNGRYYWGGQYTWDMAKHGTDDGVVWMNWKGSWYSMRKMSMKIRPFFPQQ
T1 sequence (P02679 89-432 partner limits assumed): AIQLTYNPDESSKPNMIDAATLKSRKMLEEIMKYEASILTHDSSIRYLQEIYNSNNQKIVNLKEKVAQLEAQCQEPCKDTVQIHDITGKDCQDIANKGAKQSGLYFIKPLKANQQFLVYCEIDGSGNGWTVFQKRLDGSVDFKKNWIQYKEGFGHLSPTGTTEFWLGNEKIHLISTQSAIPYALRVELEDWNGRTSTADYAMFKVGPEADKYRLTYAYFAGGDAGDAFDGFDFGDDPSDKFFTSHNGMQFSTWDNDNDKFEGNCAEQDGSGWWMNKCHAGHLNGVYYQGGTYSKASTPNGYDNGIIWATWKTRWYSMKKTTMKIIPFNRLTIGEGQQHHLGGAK
T1 sequence (P02671 124-225 partner limits assumed): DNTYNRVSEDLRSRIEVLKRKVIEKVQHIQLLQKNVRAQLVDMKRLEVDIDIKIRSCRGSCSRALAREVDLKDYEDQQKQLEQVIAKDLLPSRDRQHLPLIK
Procedure, shortened: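 Fragment D came from human fibrinogen (2 mg/mL) digested overnight at room temperature with plasmin (0.1 U/mL), then isolated on GPRPAA beads. It was covalently coupled to self-assembled-monolayer gold chips to about 1500 RU in 3 flow cells, with 1 reference cell. Test compound was run at five concentrations (5 μM–1.5 mM) in duplicate: 25 μL/min for 4 min, then 5 min dissociation. Kinetic models were fitted and judged by residuals.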

fibrin polymerization [1] = target: T2, fibrin polymerization (Homo sapiens, UniProt P02671+P02675+P02679); test: Percent clottable protein; format: biochemical; details: from percent clottability
T2 sequence (P02675 45-491 limits assumed): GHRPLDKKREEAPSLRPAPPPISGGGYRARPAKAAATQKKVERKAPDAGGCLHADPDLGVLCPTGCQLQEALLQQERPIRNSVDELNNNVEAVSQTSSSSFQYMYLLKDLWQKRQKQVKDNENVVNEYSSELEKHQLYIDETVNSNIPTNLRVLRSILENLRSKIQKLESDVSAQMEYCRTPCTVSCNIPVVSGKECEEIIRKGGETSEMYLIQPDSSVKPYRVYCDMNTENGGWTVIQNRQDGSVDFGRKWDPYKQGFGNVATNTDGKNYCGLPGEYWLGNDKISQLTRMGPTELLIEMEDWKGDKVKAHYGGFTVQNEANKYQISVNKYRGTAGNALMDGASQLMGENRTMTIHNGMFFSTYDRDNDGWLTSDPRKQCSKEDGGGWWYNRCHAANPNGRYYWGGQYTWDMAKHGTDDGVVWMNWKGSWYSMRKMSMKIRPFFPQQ
T2 sequence (P02679 27-433 partner limits assumed): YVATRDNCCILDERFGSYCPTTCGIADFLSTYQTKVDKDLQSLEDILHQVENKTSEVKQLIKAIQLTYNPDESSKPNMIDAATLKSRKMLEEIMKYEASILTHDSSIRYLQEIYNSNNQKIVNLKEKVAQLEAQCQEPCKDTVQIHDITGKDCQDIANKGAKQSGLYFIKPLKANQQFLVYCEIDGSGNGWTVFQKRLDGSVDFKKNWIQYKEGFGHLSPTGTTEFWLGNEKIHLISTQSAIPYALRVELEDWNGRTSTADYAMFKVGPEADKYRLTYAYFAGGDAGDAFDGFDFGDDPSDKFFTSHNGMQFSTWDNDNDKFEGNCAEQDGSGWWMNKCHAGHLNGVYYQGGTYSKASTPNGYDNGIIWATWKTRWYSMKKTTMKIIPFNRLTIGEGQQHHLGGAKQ
T2 sequence (P02671 36-866 partner limits assumed): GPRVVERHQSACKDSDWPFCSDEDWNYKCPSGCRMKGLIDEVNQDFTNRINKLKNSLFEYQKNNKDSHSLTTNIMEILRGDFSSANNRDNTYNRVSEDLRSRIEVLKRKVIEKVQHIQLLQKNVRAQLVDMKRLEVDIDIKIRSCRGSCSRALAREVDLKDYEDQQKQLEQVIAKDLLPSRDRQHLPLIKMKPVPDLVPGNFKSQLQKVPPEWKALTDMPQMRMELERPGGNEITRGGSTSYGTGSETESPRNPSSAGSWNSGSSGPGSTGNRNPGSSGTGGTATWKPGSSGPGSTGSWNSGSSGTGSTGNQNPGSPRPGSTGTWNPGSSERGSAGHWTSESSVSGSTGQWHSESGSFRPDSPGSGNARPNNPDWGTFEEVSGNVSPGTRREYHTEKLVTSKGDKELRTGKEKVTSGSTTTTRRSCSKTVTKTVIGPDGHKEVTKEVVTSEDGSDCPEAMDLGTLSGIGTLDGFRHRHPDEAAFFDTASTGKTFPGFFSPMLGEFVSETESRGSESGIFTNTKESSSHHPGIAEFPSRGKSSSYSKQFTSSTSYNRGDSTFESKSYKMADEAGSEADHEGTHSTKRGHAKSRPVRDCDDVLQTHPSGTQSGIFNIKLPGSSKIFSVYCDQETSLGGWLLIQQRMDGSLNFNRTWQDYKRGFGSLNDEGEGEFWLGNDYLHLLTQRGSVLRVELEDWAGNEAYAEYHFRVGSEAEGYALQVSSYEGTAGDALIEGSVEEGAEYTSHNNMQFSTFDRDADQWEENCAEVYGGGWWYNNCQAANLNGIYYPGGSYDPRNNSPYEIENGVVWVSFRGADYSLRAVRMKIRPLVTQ
Procedure, shortened: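 Test compound at final 1, 0.25 or 0.1 mM was added to clots at pH 7.4 (25 mM HEPES, 150 mM NaCl) with final fibrinogen 1 mg/mL, thrombin 0.25 U/mL and CaCl₂ 5 mM. A350 was read every minute for 1 h. Clot liquor was then assayed for total protein (Quant-it). Percent clottable protein was computed against fibrinogen-only, no-thrombin samples.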

fibrin polymerization [2] = details: high concentrations; ref [15]; cited from earlier work
[3] = target: human fibrinogen Fragment D (human); test: SPR
[4] = 1:1 molar ratio fibrinogen:knob mimic, ref [11]

## AHRP
Hole B
  binding specificity: only bind to hole B

## AHRPYAAC-PEG
Single fibrin fibers; 100 μM
  average single fiber breaking strain: 171%
Single fibrin fibers; 250 μM
  average single fiber breaking strain: 164%
Single fibrin fibers; 1 mM
  average single fiber breaking strain: 202%
Single fibrin fibers; 1 mM, stretched at 305 nm/s
  increase of average breaking strain vs unmodified fibrin fibers: 20%
Single fibrin fibers; concentrations above its Kd
  fiber extensibility (in words): increase extensibility of fibers
Single fibrin fibers; concentrations near its Kd
  fiber extensibility (in words): decreases the extensibility of fibers
Fibrin network; [4]
  complex modulus (G*): increased the complex modulus
  susceptibility to degradation: decreased susceptibility to degradation
Fibrinogen Fragment D
  binding to fragment D (in words): at a minimum, micromolar concentrations of PEGylated knob B peptides are required to observe binding to fibrinogen

## GHRPY [reference compound]
Fibrin network; bovine knob B mimic, ref [18], [21]
  network structure and fibrinolysis: altered network structure and delayed fibrinolysis

## GPSPFPAC
Fibrin polymerization [1]; all concentrations tested
  effect on polymerization (in words): not significantly affected

## GPSPFPAC-PEG
Fibrin polymerization [1]; 1 mM
  inhibition of polymerization (in words): significantly inhibited

## Gly-Pro-Arg-Pro [GPRP]
Fibrin polymerization [2]
  fibrin polymerization: polymerization is inhibited

B1: PEGylated knob B peptide AHRPYAAC-PEG (peptide)
peptide: AHRPYAAC
modifications: not fully specified; 5 kDa maleimide-PEG conjugated to the cysteine-terminated peptide
[3]
  Kd1 (2-site model, higher-affinity site, assumed knob B:hole b): 57 µM
